Measurements reported in ChEMBL document CHEMBL1806430, “Novel aliphatic N-oxide of naphthalimides as fluorescent markers for hypoxic cells in solid tumor” (Eur J Med Chem, 2011).

Assays:
V79 [1] = assay: Ratio drug uptake in chinese hamster V79 379A cells in hypoxic to oxic condition assessed as accumulation of fluorescent N-Oxide Benzo[k,l]xanthene-3,4-naphthalimide metabolites at 10^-4 M after 4.5 hrs by fluorescent microscopic analysis; format: ADME, cell-based, Cricetulus griseus; conditions: 100 µM
Summary of the method: (§1)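 Hypoxic/oxic fluorescence ratio in V79 379A suspension cultures (MEM, 7.5% FCS). Cells given 10^-4 M compound (DMSO ≤1% final) at 37 °C under N2 + 5% CO2 or air + 5% CO2. Samples taken over a time course, centrifuged, PBS-washed and resuspended. Fluorescence read by microplate reader ("fluorescence scan ascent"); ratio taken at about 4.5 h.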

Nucleic Acid = assay: Binding affinity to calf thymus DNA assessed as binding constant; format: nucleic-acid assay; conditions: Bos taurus
Summary of the method: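 Fluorescence titration: compound at 10 × 10^-6 M in 20 mM Tris–HCl pH 7.5 at room temperature, with calf thymus DNA added in rising amounts (0–400 × 10^-6 M). Excitation 460 nm; emission spectra recorded.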

V79 [2] = assay: Ratio drug uptake in chinese hamster V79 379A cells in hypoxic to oxic condition assessed as accumulation of fluorescent N-Oxide Benzo[b]xanthene [2,1-c]naphthalimide metabolites at 10^-4 M after 4.5 hrs by fluorescent microscopic analysis; format: ADME, cell-based, Cricetulus griseus; conditions: 100 µM; summary of the method: as §1
V79 [3] = assay: Drug uptake in hypoxic-chinese hamster V79 379A cells assessed as accumulation of fluorescent N-Oxide 3-amino-1,8-naphthalimide metabolites at 10^-4 M after 4.5 hrs by fluorescent microscopic analysis; format: ADME, cell-based, Cricetulus griseus; conditions: 100 µM
Summary of the method: (§2)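 V79 379A cells grown as suspension cultures in Eagle's MEM (suspension-modified, Earle's salts) with 7.5% fetal calf serum. Compound added at 10^-4 M, DMSO 1% final or less. Incubated 4.5 h at 37 °C under nitrogen + 5% CO2 (hypoxic) or air + 5% CO2 (oxic). Cells centrifuged, PBS-washed, resuspended in PBS, then imaged by fluorescence microscopy, excitation 410 nm, 1000×.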

V79 [4] = assay: Drug uptake in oxic-chinese hamster V79 379A cells assessed as accumulation of fluorescent N-Oxide 3-amino-1,8-naphthalimide metabolite at 10^-4 M after 4.5 hrs by fluorescent microscopic analysis; format: ADME, cell-based, Cricetulus griseus; conditions: 100 µM; summary of the method: as §2
V79 [5] = assay: Ratio drug uptake in chinese hamster V79 379A cells in hypoxic to oxic condition assessed as accumulation of fluorescent N-Oxide 3-amino-1,8-naphthalimide metabolites at 10^-4 M after 4.5 hrs by fluorescent microscopic analysis; format: ADME, cell-based, Cricetulus griseus; conditions: 100 µM; summary of the method: as §1
V79 [6] = assay: Drug uptake in oxic-chinese hamster V79 379A cells assessed as accumulation of fluorescent N-Oxide Benzo[k,l]thioxanthene-3,4-naphthalimide metabolite at 10^-4 M after 4.5 hrs by fluorescent microscopic analysis; format: ADME, cell-based, Cricetulus griseus; conditions: 100 µM; summary of the method: as §2
V79 [7] = assay: Drug uptake in hypoxic-chinese hamster V79 379A cells assessed as accumulation of fluorescent N-Oxide Benzo[k,l]thioxanthene-3,4-naphthalimide metabolites at 10^-4 M after 4.5 hrs by fluorescent microscopic analysis; format: ADME, cell-based, Cricetulus griseus; conditions: 100 µM; summary of the method: as §2
V79 [8] = assay: Ratio drug uptake in chinese hamster V79 379A cells in hypoxic to oxic condition assessed as accumulation of fluorescent N-Oxide Benzo[k,l]thioxanthene-3,4-naphthalimide metabolites at 10^-4 M after 4.5 hrs by fluorescent microscopic analysis; format: ADME, cell-based, Cricetulus griseus; conditions: 100 µM; summary of the method: as §1
V79 [9] = assay: Ratio drug uptake in chinese hamster V79 379A cells in hypoxic to oxic condition assessed as accumulation of fluorescent N-Oxide 3-nitro-1,8-naphthalimide metabolites at 10^-4 M after 4.5 hrs by fluorescent microscopic analysis; format: ADME, cell-based, Cricetulus griseus; conditions: 100 µM; summary of the method: as §1
V79 [10] = assay: Drug uptake in hypoxic-chinese hamster V79 379A cells assessed as accumulation of fluorescent N-Oxide 3-nitro-1,8-naphthalimide metabolites at 10^-4 M after 4.5 hrs by fluorescent microscopic analysis; format: ADME, cell-based, Cricetulus griseus; conditions: 100 µM; summary of the method: as §2
V79 [11] = assay: Drug uptake in oxic-chinese hamster V79 379A cells assessed as accumulation of fluorescent N-Oxide 3-nitro-1,8-naphthalimide metabolite at 10^-4 M after 4.5 hrs by fluorescent microscopic analysis; format: ADME, cell-based, Cricetulus griseus; conditions: 100 µM; summary of the method: as §2

## C[N+](C)([O-])CCn1c(=O)c2ccc3oc4ccccc4c4ccc(c1=O)c2c34
V79 [1]
  Ratio: 1.5

## CN(C)CCn1c(=O)c2ccc3sc4ccccc4c4ccc(c1=O)c2c34
Nucleic Acid
  K: 2.9 ×10⁵ /M

## C[N+](C)([O-])CCN1C(=O)c2cccc3c2c(cc2c4ccccc4sc32)C1=O
V79 [2]
  Ratio: 5.2

## C[N+](C)([O-])CCN1C(=O)c2cccc3cc(N)cc(c23)C1=O
V79 [3]
  Drug uptake: Active
V79 [4]
  Drug uptake: Not Active
V79 [5]
  Ratio: 8.4

## C[N+](C)([O-])CCn1c(=O)c2ccc3sc4ccccc4c4ccc(c1=O)c2c34
V79 [6]
  Drug uptake: Not Active
Nucleic Acid
  K: 6.62 ×10³ /M
V79 [7]
  Drug uptake: Active
V79 [8]
  Ratio: 1.75

## C[N+](C)([O-])CCN1C(=O)c2cccc3cc([N+](=O)[O-])cc(c23)C1=O
V79 [9]
  Ratio: 17
V79 [10]
  Drug uptake: Active
V79 [11]
  Drug uptake: Not Active
